Test results from ChEMBL document CHEMBL1135707, “Identification of potent and selective mechanism-based inhibitors of the cysteine protease cruzain using solid-phase parallel synthesis” (J Med Chem, 2002).
Values after ≈ are worked out from the molar mass of the structure shown.

Experiments:
[1] = target: Cruzipain (Trypanosoma cruzi, UniProt P25779); experiment: Inhibitory activity against cruzain, the major cysteine protease found in Trypanosoma cruzi
Summary of the method: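 Enzyme and inhibitor (in DMSO) preincubated 5 min before substrate addition. Read at ex 355/em 450 nm at four time points in the linear region. Activity taken against no-inhibitor controls, run in duplicate. Ki obtained from Williams–Morrison tight-binding fit.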

[2] = target: Procathepsin L (Homo sapiens, UniProt P07711); experiment: Inhibitory activity against human Cathepsin L
Summary of the method: (§1)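 Buffer was 0.25 M sodium acetate pH 5.5 with 2 mM EDTA, 0.015% Brij-35 and 1 mM DTT. 5 min enzyme–inhibitor preincubation, ex 355/em 450 nm, duplicate wells. Ki obtained from Williams–Morrison fit.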

[3] = target: Cathepsin B (Homo sapiens, UniProt P07858); experiment: Inhibitory activity against human Cathepsin B; summary of the method: as §1
[4] = Aqueous solubility using UV analysis; assay type: physicochemical
Summary of the method: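 Solubility measured by an outside lab after 2 h preincubation of inhibitor in pH 7.4 aqueous buffer at 37 °C. Quantitated by UV absorbance at 211 nm.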

Chain of Procathepsin L (P07711 whole entry): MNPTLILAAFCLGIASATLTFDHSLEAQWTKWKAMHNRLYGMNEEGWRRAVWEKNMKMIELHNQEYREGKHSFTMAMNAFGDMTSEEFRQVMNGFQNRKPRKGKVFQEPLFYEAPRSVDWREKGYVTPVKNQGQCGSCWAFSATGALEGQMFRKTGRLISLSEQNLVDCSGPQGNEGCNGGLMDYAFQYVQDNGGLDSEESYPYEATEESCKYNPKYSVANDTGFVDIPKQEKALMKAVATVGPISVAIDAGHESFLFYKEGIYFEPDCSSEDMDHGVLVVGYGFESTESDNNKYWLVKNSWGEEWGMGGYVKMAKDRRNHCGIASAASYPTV
Chain of Cruzipain (P25779 whole entry): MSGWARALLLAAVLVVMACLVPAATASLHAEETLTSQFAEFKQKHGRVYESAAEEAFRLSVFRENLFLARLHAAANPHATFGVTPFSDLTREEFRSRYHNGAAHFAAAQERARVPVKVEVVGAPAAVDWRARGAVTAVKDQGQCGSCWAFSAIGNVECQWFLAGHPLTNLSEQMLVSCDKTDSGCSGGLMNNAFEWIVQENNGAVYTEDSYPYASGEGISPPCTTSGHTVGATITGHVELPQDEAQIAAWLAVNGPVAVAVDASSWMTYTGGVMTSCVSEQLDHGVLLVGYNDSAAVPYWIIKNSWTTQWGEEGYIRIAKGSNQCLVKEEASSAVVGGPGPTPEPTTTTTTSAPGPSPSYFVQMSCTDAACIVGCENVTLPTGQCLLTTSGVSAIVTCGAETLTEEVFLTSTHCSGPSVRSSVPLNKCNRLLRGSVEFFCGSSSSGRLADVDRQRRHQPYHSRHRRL

Row | Compound | Ki [1] [µM] | Ki [2] [µM] | Ki [3] [µM] | solubility [4] [µM]
1 | CC(C)C[C@H](NC(=O)OCc1ccccc1)C(=O)N[C@@H](Cc1ccccc1)C(=O)CSC(C)C | 0.0078 | – | – | –
2 | CCOC(=O)CCSCC(=O)[C@H](Cc1ccccc1)NC(=O)[C@H](CC(C)C)NC(=O)OCc1ccccc1 | 0.008 | – | – | –
3 | O=C(N[C@@H](Cc1ccccc1)C(=O)N[C@@H](CCc1ccccc1)C(=O)CSCCCc1ccccc1)OCc1cccnc1 (stereo in doubt; 16e) | 0.0009 | 0.0288 | 0.7 | –
4 | O=C(N[C@@H](Cc1ccccc1)C(=O)N[C@@H](Cc1ccccc1)C(=O)CSCCc1ccccc1)OCc1ccccc1 | 0.0042 | – | – | –
5 | CC(C)(C)SCC(=O)[C@H](Cc1ccccc1)NC(=O)[C@H](Cc1ccccc1)NC(=O)OCc1ccccc1 | 0.0025 | 0.0017 | 0.045 | 70 (≈ 37.3 µg/mL)
6 | O=C(N[C@@H](Cc1ccccc1)C(=O)N[C@@H](Cc1ccccc1)C(=O)CSCCCc1ccccc1)OCc1cccnc1 | 0.0055 | – | – | –
7 | O=C(N[C@@H](Cc1ccccc1)C(=O)N[C@@H](Cc1ccccc1)C(=O)CSC1CCCCC1)OCc1ccccc1 | 0.0075 | – | – | –
8 | CC(C)(C)c1ccc(CSCC(=O)[C@H](Cc2ccccc2)NC(=O)[C@H](Cc2ccccc2)NC(=O)OCc2ccccc2)cc1 | 0.022 | – | – | –
9 | O=C(N[C@@H](Cc1ccccc1)C(=O)N[C@@H](Cc1ccccc1)C(=O)CSCc1ccc(Cl)cc1)OCc1ccccc1 | 0.0827 | – | – | –
10 | CCC(C)SCC(=O)[C@H](Cc1ccccc1)NC(=O)[C@H](Cc1ccccc1)NC(=O)OCc1ccccc1 (some centres undefined) | 0.0058 | – | – | –
11 | CC(C)C[C@H](NC(=O)N1CCOCC1)C(=O)N[C@@H](Cc1ccccc1)C(=O)CSC(C)(C)C | 0.0597 | – | – | –
12 | CC(=O)NCCSCC(=O)[C@H](Cc1ccccc1)NC(=O)[C@H](Cc1ccccc1)NC(=O)OCc1ccccc1 | 0.0343 | – | – | –
13 | CC(C)(C)CC(C)(CC(C)(C)C)SCC(=O)[C@H](Cc1ccccc1)NC(=O)[C@H](Cc1ccccc1)NC(=O)OCc1ccccc1 | 0.005 | – | – | –
14 | O=C(CSCCCc1ccccc1)[C@H](Cc1ccccc1)NC(=O)[C@H](Cc1ccccc1)NC(=O)N1CCOCC1 | 0.216 | – | – | –
15 | CNC(=O)CSCC(=O)[C@H](Cc1ccccc1)NC(=O)[C@H](Cc1ccccc1)NC(=O)OCc1ccccc1 | 0.015 | – | – | –
16 | CC(C)C[C@H](NC(=O)OCc1ccccn1)C(=O)N[C@@H](Cc1ccccc1)C(=O)CSC(C)(C)C | 0.0138 | – | – | –
17 | CCOC(=O)CSCC(=O)[C@H](Cc1ccccc1)NC(=O)[C@H](Cc1ccccc1)NC(=O)OCc1ccccc1 | 0.0312 | – | – | –
18 | CC(C)C[C@H](NC(=O)OCc1cccnc1)C(=O)N[C@@H](CCc1ccccc1)C(=O)CSCCCc1ccccc1 | 0.0011 | 0.144 | 1.7 | –
19 | CC(C)(C)SCC(=O)[C@H](Cc1ccccc1)NC(=O)[C@H](Cc1ccccc1)NC(=O)N1CCOCC1 | 0.0546 | – | – | –
20 | CC(C)C[C@H](NC(=O)OCc1cccnc1)C(=O)N[C@@H](Cc1ccccc1)C(=O)CSC(C)(C)C | 0.0048 | – | – | 378 (≈ 189 µg/mL)
21 | CC(C)CCSCC(=O)[C@H](Cc1ccccc1)NC(=O)[C@H](Cc1ccccc1)NC(=O)OCc1ccccc1 | 0.0301 | – | – | –
22 | CC(C)C[C@H](NC(=O)N1CCOCC1)C(=O)N[C@@H](Cc1ccccc1)C(=O)CSCCCc1ccccc1 | 0.131 | – | – | –
23 | CC(C)C[C@H](NC(=O)OCc1cccnc1)C(=O)N[C@@H](CCc1ccccc1)C(=O)CSC(C)(C)C | 0.002 | 0.044 | 1.3 | –
24 | CC(C)SCC(=O)[C@H](Cc1ccccc1)NC(=O)[C@H](Cc1ccccc1)NC(=O)OCc1ccccc1 | 0.0046 | – | – | –
25 | CC(C)C[C@H](NC(=O)OCc1ccccc1)C(=O)N[C@@H](Cc1ccccc1)C(=O)CSCCCc1ccccc1 | 0.001 | 0.0047 | 0.136 | –
26 | O=C(N[C@@H](Cc1ccccc1)C(=O)N[C@@H](Cc1ccccc1)C(=O)CSC1CCCC1)OCc1ccccc1 | 0.0343 | – | – | –
27 | CCOC(=O)CCSCC(=O)[C@H](Cc1ccccc1)NC(=O)[C@H](Cc1ccccc1)NC(=O)OCc1ccccn1 | 0.0304 | – | – | –
28 | CC(C)(C)SCC(=O)[C@H](CCc1ccccc1)NC(=O)[C@H](Cc1ccccc1)NC(=O)OCc1cccnc1 | 0.0014 | 0.0096 | 0.6 | –

Continued by falling Ki [1], values first:

Row | Ki [1] [µM] | Ki [2] [µM] | Ki [3] [µM] | solubility [4] [µM] | Compound
29 | 0.0696 | – | – | – | CCOC(=O)CCSCC(=O)[C@H](Cc1ccccc1)NC(=O)[C@H](CC(C)C)NC(=O)N1CCOCC1
30 | 0.0591 | – | – | – | CCOC(=O)CCSCC(=O)[C@H](Cc1ccccc1)NC(=O)[C@H](Cc1ccccc1)NC(=O)N1CCOCC1
31 | 0.044 | – | – | – | O=C(N[C@@H](Cc1ccccc1)C(=O)N[C@@H](Cc1ccccc1)C(=O)CSCc1ccccc1)OCc1ccccc1
32 | 0.037 | – | – | – | CCOC(=O)C(C)SCC(=O)[C@H](Cc1ccccc1)NC(=O)[C@H](Cc1ccccc1)NC(=O)OCc1ccccc1 (some centres undefined)
33 | 0.0324 | – | – | – | COc1ccc(CSCC(=O)[C@H](Cc2ccccc2)NC(=O)[C@H](Cc2ccccc2)NC(=O)OCc2ccccc2)cc1
34 | 0.0227 | – | – | – | CCOC(=O)CCSCC(=O)[C@H](Cc1ccccc1)NC(=O)[C@H](Cc1ccccc1)NC(=O)OCc1cccnc1
35 | 0.0141 | 0.0288 | 4.8 | – | CC(C)C[C@H](NC(=O)OCc1ccncc1)C(=O)N[C@@H](Cc1ccccc1)C(=O)CSC(C)(C)C
36 | 0.0104 | – | – | – | CC(C)(C)CC(C)(C)SCC(=O)[C@H](Cc1ccccc1)NC(=O)[C@H](Cc1ccccc1)NC(=O)OCc1ccccc1
37 | 0.0054 | – | – | – | O=C(N[C@@H](Cc1ccccc1)C(=O)N[C@@H](CCc1ccccc1)C(=O)CSCCCc1ccccc1)OCc1cccnc1 (stereo in doubt; 16d)
38 | 0.0046 | – | – | 288 (≈ 154 µg/mL) | CC(C)(C)SCC(=O)[C@H](Cc1ccccc1)NC(=O)[C@H](Cc1ccccc1)NC(=O)OCc1cccnc1
39 | 0.0029 | 0.0015 | 0.0427 | – | CCOC(=O)CCSCC(=O)[C@H](Cc1ccccc1)NC(=O)[C@H](Cc1ccccc1)NC(=O)OCc1ccccc1
40 | 0.002 | 0.0028 | 0.0454 | – | O=C(N[C@@H](Cc1ccccc1)C(=O)N[C@@H](Cc1ccccc1)C(=O)CSCCCc1ccccc1)OCc1ccccc1
41 | 0.0013 | 0.0079 | 0.112 | – | CC(C)C[C@H](NC(=O)OCc1ccccc1)C(=O)N[C@@H](Cc1ccccc1)C(=O)CSC(C)(C)C
